Results published in the M2OR odorant receptor database.
Numbering of substitutions follows the chain as printed.

How the values were obtained:
Conditions in all cases: stereoisomer not certain
OR6K3 = test system: T1, OR6K3
T1 sequence (whole entry): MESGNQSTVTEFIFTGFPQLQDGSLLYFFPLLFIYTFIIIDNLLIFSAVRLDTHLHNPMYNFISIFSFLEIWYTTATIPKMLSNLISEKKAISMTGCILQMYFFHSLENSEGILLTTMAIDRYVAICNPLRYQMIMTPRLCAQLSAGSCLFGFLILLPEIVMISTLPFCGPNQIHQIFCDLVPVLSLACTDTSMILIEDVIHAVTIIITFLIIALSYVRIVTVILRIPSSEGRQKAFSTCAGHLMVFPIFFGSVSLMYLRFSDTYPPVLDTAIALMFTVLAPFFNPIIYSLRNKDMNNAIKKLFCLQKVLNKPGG
Outline: (§1)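 Assay methods differ from source to source, frequently being transient luciferase assays in mammalian cell lines. For each receptor–molecule pair, the label responsive (active) applies when the original authors judged the measured signal statistically different from baseline, and non-responsive (inactive) applies otherwise.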

OR6K6 (Homo sapiens) = biological target: T2, OR6K6 (Homo sapiens) (UniProt Q8NGW6)
T2 sequence (whole entry): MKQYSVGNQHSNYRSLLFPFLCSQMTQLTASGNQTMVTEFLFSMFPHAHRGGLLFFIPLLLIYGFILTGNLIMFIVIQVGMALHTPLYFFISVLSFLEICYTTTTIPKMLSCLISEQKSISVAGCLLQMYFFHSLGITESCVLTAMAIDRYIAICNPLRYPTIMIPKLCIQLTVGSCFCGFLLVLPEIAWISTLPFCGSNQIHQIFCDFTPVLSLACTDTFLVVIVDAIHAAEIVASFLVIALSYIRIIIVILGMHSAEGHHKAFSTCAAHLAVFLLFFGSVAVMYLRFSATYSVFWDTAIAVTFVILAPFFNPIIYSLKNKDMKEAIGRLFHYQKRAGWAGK
Outline: as §1

OR6M1 (Homo sapiens) = biological target: T3, OR6M1 (Homo sapiens) (UniProt Q8NGM8)
T3 sequence (whole entry): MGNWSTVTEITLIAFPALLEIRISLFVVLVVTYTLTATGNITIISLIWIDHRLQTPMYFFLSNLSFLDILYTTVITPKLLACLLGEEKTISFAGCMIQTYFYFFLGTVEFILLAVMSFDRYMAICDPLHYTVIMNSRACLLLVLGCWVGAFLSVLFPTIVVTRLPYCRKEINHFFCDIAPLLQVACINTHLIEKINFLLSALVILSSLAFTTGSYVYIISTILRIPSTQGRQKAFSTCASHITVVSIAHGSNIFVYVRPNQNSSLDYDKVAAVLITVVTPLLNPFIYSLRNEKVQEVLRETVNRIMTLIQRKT
Outline: as §1

OR6M1 R224C = test system: T4, OR6M1 R224C
T4 sequence (whole entry): T3 sequence (whole entry) with R224C
Outline: as §1

OR6M1 T276K = test system: T5, OR6M1 T276K
T5 sequence (whole entry): T3 sequence (whole entry) with T276K
Outline: as §1

OR6N1 (Homo sapiens) = biological target: T6, OR6N1 (Homo sapiens) (UniProt Q8NGY5)
T6 sequence (whole entry): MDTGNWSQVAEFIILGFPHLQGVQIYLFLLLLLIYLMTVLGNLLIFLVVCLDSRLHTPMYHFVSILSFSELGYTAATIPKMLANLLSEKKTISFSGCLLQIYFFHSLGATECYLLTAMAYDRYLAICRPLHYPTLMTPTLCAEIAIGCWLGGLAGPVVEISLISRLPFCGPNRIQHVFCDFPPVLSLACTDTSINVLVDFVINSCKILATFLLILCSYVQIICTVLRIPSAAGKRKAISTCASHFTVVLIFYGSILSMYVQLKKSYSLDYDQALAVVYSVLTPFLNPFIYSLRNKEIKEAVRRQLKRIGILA
Outline: as §1

OR6N2 (Homo sapiens) = biological target: T7, OR6N2 (Homo sapiens) (UniProt Q8NGY6)
T7 sequence (whole entry): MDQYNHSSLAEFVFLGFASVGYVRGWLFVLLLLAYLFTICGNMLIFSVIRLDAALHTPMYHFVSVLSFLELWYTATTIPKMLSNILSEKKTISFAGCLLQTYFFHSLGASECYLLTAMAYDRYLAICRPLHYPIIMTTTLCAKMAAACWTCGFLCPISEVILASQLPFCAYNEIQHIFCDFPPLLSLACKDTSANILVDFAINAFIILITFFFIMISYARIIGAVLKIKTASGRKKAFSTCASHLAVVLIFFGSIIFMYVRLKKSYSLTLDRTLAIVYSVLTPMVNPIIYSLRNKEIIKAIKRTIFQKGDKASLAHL
Outline: as §1

OR6P1 (Homo sapiens) = biological target: T8, OR6P1 (Homo sapiens) (UniProt Q8NGX9)
T8 sequence (whole entry): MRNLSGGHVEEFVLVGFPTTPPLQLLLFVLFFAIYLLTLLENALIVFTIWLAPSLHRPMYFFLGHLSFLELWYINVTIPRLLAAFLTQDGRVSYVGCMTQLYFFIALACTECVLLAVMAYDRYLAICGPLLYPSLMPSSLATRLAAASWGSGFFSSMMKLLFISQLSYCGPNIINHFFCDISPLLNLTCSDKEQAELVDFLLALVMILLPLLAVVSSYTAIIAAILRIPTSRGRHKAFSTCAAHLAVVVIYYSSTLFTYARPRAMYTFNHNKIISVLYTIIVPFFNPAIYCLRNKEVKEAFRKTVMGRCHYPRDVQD
Outline: as §1

OR6Q1 (Homo sapiens) = biological target: T9, OR6Q1 (Homo sapiens) (UniProt Q8NGQ2)
T9 sequence (whole entry): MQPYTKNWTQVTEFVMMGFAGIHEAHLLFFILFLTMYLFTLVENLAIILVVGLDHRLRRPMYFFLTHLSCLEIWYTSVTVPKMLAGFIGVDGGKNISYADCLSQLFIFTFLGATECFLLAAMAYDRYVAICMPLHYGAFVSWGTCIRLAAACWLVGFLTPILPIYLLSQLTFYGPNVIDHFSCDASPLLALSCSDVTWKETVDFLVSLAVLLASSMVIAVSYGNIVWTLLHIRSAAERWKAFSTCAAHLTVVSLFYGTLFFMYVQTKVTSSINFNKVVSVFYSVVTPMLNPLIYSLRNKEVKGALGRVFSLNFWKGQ
Outline: as §1

OR6S1 (Homo sapiens) = biological target: T10, OR6S1 (Homo sapiens) (UniProt Q8NH40)
T10 sequence (whole entry): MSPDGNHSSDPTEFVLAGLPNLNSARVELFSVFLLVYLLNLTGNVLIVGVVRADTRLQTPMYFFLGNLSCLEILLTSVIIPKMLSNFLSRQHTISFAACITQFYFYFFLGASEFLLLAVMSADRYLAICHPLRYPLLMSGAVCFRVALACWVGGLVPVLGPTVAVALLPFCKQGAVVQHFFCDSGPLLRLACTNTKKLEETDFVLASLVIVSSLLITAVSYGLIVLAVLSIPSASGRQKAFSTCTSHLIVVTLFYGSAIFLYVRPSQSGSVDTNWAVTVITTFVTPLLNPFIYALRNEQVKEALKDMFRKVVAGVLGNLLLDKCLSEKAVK
Outline: as §1

OR6S1 T42I V156I = test system: T11, OR6S1 T42I V156I
T11 sequence (whole entry): T10 sequence (whole entry) with T42I, V156I
Outline: as §1

OR6T1 (Homo sapiens) = biological target: T12, OR6T1 (Homo sapiens) (UniProt Q8NGN1)
T12 sequence (whole entry): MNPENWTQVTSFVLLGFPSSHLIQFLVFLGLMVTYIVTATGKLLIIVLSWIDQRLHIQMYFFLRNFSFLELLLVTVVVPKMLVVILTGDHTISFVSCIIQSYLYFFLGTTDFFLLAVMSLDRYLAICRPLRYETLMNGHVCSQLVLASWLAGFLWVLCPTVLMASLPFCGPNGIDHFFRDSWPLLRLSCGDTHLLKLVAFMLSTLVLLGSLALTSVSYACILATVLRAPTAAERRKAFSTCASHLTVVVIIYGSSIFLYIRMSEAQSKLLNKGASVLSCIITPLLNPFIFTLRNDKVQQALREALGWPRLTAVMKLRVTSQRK
Outline: as §1

OR6T1 N2D = test system: T13, OR6T1 N2D
T13 sequence (whole entry): T12 sequence (whole entry) with N2D
Outline: as §1

OR6V1 (Homo sapiens) = biological target: T14, OR6V1 (Homo sapiens) (UniProt Q8N148)
T14 sequence (whole entry): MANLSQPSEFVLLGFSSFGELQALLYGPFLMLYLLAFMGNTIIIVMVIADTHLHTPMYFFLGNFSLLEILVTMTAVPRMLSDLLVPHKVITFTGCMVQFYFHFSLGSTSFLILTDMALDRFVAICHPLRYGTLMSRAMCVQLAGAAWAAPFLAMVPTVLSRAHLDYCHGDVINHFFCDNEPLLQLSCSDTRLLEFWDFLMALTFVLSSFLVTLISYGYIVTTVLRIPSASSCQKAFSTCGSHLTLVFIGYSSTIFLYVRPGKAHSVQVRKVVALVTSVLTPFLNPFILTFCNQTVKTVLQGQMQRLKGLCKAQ
Outline: as §1

OR6X1 (Homo sapiens) = biological target: T15, OR6X1 (Homo sapiens) (UniProt Q8NH79)
T15 sequence (whole entry): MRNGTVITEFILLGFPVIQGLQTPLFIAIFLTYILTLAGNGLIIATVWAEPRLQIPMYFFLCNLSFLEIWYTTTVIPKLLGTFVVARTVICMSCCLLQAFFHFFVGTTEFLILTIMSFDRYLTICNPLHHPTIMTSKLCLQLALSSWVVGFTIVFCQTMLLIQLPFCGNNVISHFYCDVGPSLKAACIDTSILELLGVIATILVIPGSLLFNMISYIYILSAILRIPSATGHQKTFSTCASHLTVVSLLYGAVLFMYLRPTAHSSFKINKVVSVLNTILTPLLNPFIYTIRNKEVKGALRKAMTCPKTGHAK
Outline: as §1

OR6Y1 (Homo sapiens) = biological target: T16, OR6Y1 (Homo sapiens) (UniProt Q8NGX8)
T16 sequence (whole entry): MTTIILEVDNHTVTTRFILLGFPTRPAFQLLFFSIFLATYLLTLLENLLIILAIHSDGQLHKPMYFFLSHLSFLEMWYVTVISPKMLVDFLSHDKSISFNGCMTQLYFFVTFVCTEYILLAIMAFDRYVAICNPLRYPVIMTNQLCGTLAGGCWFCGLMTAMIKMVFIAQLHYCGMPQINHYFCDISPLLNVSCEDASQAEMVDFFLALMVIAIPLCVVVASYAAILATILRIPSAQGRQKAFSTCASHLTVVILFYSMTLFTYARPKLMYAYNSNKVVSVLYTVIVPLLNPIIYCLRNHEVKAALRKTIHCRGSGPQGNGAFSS
Outline: as §1

OR7A10 (Homo sapiens) = biological target: T17, OR7A10 (Homo sapiens) (UniProt O76100)
T17 sequence (whole entry): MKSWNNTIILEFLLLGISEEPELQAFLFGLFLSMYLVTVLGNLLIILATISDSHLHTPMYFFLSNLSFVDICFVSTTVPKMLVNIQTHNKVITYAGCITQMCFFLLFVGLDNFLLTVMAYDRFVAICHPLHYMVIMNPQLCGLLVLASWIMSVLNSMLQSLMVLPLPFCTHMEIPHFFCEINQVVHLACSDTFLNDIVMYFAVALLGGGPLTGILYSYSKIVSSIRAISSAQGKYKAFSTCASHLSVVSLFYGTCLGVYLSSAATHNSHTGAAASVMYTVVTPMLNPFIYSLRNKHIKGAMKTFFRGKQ
Outline: as §1

OR7A17 (Homo sapiens) = biological target: T18, OR7A17 (Homo sapiens) (UniProt O14581)
T18 sequence (whole entry): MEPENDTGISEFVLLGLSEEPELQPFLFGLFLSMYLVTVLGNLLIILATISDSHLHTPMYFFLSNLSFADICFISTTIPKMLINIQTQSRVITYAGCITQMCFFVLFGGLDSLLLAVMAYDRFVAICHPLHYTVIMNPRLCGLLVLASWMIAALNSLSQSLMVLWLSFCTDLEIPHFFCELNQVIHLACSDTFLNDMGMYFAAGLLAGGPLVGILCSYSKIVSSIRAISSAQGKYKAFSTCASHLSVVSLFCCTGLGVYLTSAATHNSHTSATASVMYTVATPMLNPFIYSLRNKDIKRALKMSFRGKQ
Outline: as §1

OR7A5 (Homo sapiens) = biological target: T19, OR7A5 (Homo sapiens) (UniProt Q15622)
T19 sequence (whole entry): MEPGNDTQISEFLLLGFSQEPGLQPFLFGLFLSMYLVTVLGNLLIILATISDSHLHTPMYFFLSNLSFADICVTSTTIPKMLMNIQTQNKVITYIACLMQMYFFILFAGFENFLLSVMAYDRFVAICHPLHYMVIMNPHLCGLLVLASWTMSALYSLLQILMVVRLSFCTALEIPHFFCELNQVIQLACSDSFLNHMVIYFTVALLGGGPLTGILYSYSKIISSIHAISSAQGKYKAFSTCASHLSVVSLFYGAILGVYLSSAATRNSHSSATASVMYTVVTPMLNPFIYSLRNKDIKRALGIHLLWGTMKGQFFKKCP
Outline: as §1

OR6K3 (Homo sapiens) = biological target: T20, OR6K3 (Homo sapiens) (UniProt Q8NGY3)
T20 sequence (whole entry): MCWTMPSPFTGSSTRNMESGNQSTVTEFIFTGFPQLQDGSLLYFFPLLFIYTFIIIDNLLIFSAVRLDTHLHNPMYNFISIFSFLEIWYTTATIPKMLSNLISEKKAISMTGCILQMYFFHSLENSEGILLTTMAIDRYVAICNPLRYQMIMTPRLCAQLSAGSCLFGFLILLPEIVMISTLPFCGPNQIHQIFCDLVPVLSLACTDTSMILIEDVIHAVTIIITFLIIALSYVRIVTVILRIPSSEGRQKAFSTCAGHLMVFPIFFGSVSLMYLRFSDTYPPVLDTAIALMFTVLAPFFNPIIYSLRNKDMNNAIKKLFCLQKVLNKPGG
Outline: as §1

Measured: odorant receptor agonist call

CC1=C(O)C(=O)C(C)O1 (stereo not drawn)
not listed: OR6K3 (Homo sapiens)
inactive: all other assays above

CCC1OC(=O)C(O)=C1C (stereo not drawn)
not listed: OR6K3 (Homo sapiens)
inactive: all other assays above

CCCCCC(=O)C(C)C(C)=O (stereo not drawn)
not listed: OR6K3 | OR6M1 R224C | OR6M1 T276K | OR6S1 T42I V156I | OR6T1 N2D
inactive: all other assays above

CC1CCCCCCCCCCCCC(=O)C1 (stereo not drawn)
not listed: OR6K3 | OR6M1 R224C | OR6M1 T276K | OR6S1 T42I V156I | OR6T1 N2D
inactive: all other assays above
